Measurements collected from several papers.
Protocols differ between the studies behind these lines. ≈ marks a conversion by molar mass, not a printed value.
Organism: Mycobacterium tuberculosis variant bovis BCG
Effect on: microbial growth

| SMILES | strain | time | measurement | result |
| --- | --- | --- | --- | --- |
| Clc1ccc(COC(Cn2ccnc2)c2ccc(Cl)cc2Cl)cc1 (stereo not drawn) | BCG | – | MIC50 | 12.7 µM (≈ 4.85 µg/mL) |
| c1ccc(COc2ccc(CNCc3cccnc3)cc2)cc1 | ATCC35734 BCG | – | MIC | > 62.5 µM |
| CCCCCCn1c2c([n+](C3CCC4(CCCCC4)CC3)c1C)C(=O)c1ccccc1C2=O | BCG | 5 days | MIC50 | 0.08 µM |
| COc1ccc(C=CC(=O)c2ccccc2)cc1OC | BCG | 7 days | MIC | 6.25 µg/mL |
| Clc1cccc(COc2ccccc2CNCc2ccncc2)c1 | ATCC35734 BCG | – | MIC | > 62.5 µM |
| COc1ccc(C=CC(=O)c2ccc(F)cc2)cc1OC | BCG | 7 days | MIC | 25 µg/mL |
| C=CC(c1ccc(-c2ccc3c(c2)OCO3)cc1F)n1ccnc1 (stereo not drawn) | BCG | – | MIC50 | > 30 µM |
| COc1ccc(C=CC(=O)c2cccc([N+](=O)[O-])c2)cc1OC | BCG | 7 days | MIC | 100 µg/mL |
| Fc1ccc(COc2cccc(CNCc3ccncc3)c2)cc1 | ATCC35734 BCG | – | MIC | > 62.5 µM |
| Nc1cnc(C(=O)O)cn1 | ATCC35734 BCG | 5 days | IC50 | 800 µM |
| c1ccc(COc2ccccc2CNCc2ccncc2)cc1 | ATCC35734 BCG | – | MIC | > 62.5 µM |
| C=CC(c1ccc(-c2ccc3c(c2)OCO3)cc1)n1ccnc1 (stereo not drawn) | BCG | – | MIC50 | 20 µM (≈ 6.09 µg/mL) |
| COc1ccc(C=CC(=O)c2ccc(C)cc2)cc1OC | BCG | 7 days | MIC | 25 µg/mL |
| C=CC(c1ccc(-c2ccc3[nH]ccc3c2)cc1)n1ccnc1 (stereo not drawn) | BCG | – | MIC50 | 41 µM (≈ 12.3 µg/mL) |
| CCCNc1cnc(C(=O)O)cn1 | ATCC35734 BCG | 5 days | IC50 | 700 µM |
